Assay outcomes (PubChem)
In the library only some 2.5% were active in any assay of this set; here they are far more common.
GSTO1 inh: inhibitors of recombinant GSTO1, primary screen, counter-screen for RBBP9 inhibitor project, biochemical, fluorescence polarization; Glutathione S-transferase omega-1 (Homo sapiens), P78417; activity-based probe fluorescence polarization; inhibition, % at 5.96 µM; hit rate 1.1% among 300,000; AID 1974, 2009;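 active = inhibition above the campaign mean inhibition plus 3 SD, cut at about 35% in these data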;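 note: 0% = GSTO1-1 with DMSO and 100% = wells lacking GSTO1-1 enzyme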
Target sequence (P78417 whole entry, looked up): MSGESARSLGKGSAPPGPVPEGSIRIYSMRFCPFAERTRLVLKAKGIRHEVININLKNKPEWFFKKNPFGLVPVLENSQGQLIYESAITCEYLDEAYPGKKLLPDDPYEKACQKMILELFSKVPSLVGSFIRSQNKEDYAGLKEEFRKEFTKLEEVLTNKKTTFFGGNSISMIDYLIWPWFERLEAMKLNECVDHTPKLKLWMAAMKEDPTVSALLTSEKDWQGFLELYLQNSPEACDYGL
Fh CTSL1 inh: Fasciola hepatica cathepsin L1 inhibitors, primary screen, counter-screen for PFM18AAP inhibitor project, biochemical, QFRET, fluorogenic peptide substrate; hit rate 0.49% among 300,000; inhibition, % at 5.96 µM; recombinant F. hepatica cathepsin L1, Z-Leu-Arg-MCA fluorescence;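 active = inhibition above the mean of all tested compounds plus 3 SD, set per screening campaign, cut at about 17% in these data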;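 note: 0% = plate median of test compound wells and 100% = 1 µM Z-Phe-Ala-diazomethylketone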
TDP2 absorb: human TDP2 enzyme inhibitors, primary screen, biochemical, epi absorbance, recombinant enzyme; T5PNP hydrolysis, p-nitrophenol absorbance 415 nm; inhibition, % at 12.8 µM; hit rate 0.34% among 370,000; Tyrosyl-DNA phosphodiesterase 2 (Homo sapiens), O95551;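 active = inhibition above the mean of all tested compounds plus 3 SD, set per campaign, cut at about 25% in these data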;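 note: 0% = DMSO with enzyme and 100% = buffer with substrate but no TDP2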
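System: recombinant human TDP2 / Amount: 120 nM TDP2 per well / Also added: 5 mM T5PNP chromogenic substrate / Doses: 12.8 µM single point, 1% DMSO / Incubation: 2 h at 37 °C / Detection: p-Nitrophenol epi absorbance / Evaluation: % inhibition relative to enzyme-containing and enzyme-free wells / Repeats: singlicate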
PRMT1 FP inh: PRMT1 methyltransferase inhibitors, primary screen, biochemical, fluorescence polarization. AID 652257, 2013. inhibition, % at 2.79 µM. hit rate 1.3% among 370,000. Protein arginine N-methyltransferase 1 (Homo sapiens), Q99873. recombinant PRMT1, activity-based probe fluorescence polarization;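 active = inhibition above about 21% made by adding two undisclosed values, limit read from the data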
Target sequence (Q99873 whole entry, looked up): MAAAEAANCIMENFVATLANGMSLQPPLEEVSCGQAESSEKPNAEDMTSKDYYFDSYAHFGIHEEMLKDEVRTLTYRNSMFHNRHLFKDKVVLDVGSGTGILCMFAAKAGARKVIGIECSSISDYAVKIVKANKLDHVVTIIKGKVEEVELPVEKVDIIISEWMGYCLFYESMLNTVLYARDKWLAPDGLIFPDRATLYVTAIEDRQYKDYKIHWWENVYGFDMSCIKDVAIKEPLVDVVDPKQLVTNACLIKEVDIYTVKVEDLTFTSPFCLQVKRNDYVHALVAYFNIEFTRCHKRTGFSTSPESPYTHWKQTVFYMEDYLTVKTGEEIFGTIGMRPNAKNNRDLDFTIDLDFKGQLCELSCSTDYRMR
PAD4 FP inh: human PAD4 inhibitors, primary screen, biochemical, fluorescence polarization, 1536-well format | AID 485272, 2010 | recombinant PAD4, RCA probe fluorescence polarization | hit rate 0.41% among 330,000 | Protein-arginine deiminase type-4 (Homo sapiens), Q9UM07 | inhibition, % at 6.36 µM;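 active = percent inhibition above a cutoff equal to the mean of all tested compounds plus 3 SD, cut at about 15% in these data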;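 note: 0% = PAD4 with RCA probe and DMSO and 100% = probe without PAD4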
PRMT1 confirm: PRMT1 methyltransferase inhibitors, confirmation, biochemical, fluorescence polarization, triplicate; shares compounds with PRMT1 FP inh; recombinant His-PRMT1, activity-based probe fluorescence polarization; inhibition, % at 2.79 µM; hit rate 42% among 3,300; AID 687036, 2013;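 active = mean inhibition across replicates above the hit cutoff derived for the earlier primary screen, cut at about 22% in these data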
* marks the source's active call; other numbers are inactive results; · = no result given.

SMILES	GSTO1 inh	Fh CTSL1 inh	TDP2 absorb	PRMT1 FP inh	PAD4 FP inh	PRMT1 confirm
O=C(O)CCc1ccc(-c2cccs2)n1-c1ccc(C(=O)O)cc1	2	1	-10	37*	-3	10
C[C@H]1COc2cc(Br)ccc2S(=O)(=O)N1Cc1cn(Cc2ccc(C(F)(F)F)cc2)nn1	·	·	4	1	·	·
O=C(NNc1nc(-c2ccccc2)cs1)c1ccco1	0	1	8	42*	-5	-1
C[C@@H]1CCCN1c1cccc2c1S(=O)(=O)N(C1CC1)CCCO2	·	·	-6	5	·	·
Cc1ccc(Cn2nnc3c2-c2ccccc2S(=O)(=O)N(C2CC2)C3)cc1	·	·	0	1	·	·
COC(=O)[C@]12CCCCC=C1N(Cc1ccc(OC)cc1)C(=O)[C@@H]2CC(=O)NCC12CC3CC(CC(C3)C1)C2	·	·	-9	-1	·	·
O=[N+]([O-])c1cc2c(cc1/C=N/NS(=O)(=O)c1ccc(Br)cc1)OCO2	29	2	-10	34*	-14	11
O=C(c1cccc(Cl)c1)N1CCN(c2ccnc3cc(Cl)ccc23)CC1	·	·	3	0	·	·
O=C(Nc1c(-c2ccccc2)[nH][nH]c1=O)c1ccc(-c2ccccc2)cc1	·	·	6	-1	·	·
CCOc1ccc(N2C(=O)CC(NCc3ccc(F)cc3)C2=O)cc1 (centres undefined)	14	-2	2	55*	5	2
O=C(Nc1ccccc1)OCCN1CCCC12CCC(c1ccccc1)CC2 (centres undefined)	·	·	-8	4	·	·
COc1ccc(NS(=O)(=O)c2ccc(F)c(Cl)c2)cn1	-8	-4	-9	37*	-6	8
S=c1[nH]nc(-c2ccco2)n1/N=C/C(Cl)=C/c1ccccc1	11	2	1	26*	-2	20
CCC(C(=O)Nc1ccccc1N1CCCC1)c1ccccc1Cl (centres undefined)	·	·	5	0	·	·
COc1ccc(N/C=C2\CCc3ccccc3C2=O)cc1	25	0	-7	59*	6	44*
COc1ccc(C(=O)/C=C(\Nc2ccc(F)cc2)c2ccc(OC)cc2OC)c(OC)c1	·	·	-5	3	·	·
CCOc1ccc2[nH]c(=O)c(CN(Cc3ccco3)C(=O)c3ccc(Br)cc3)cc2c1	·	·	-14	36*	·	0
Cc1ccccc1Nc1c([N+](=O)[O-])cncc1[N+](=O)[O-]	4	3	-22	-3	1	·
CC(C)C(=O)N=C1NC(=O)CS1	5	2	10	55*	3	35*
O=C(OCc1cn(Cc2cccc(Cl)c2)nn1)N1CCCC1	·	·	-6	0	·	·
COC(=O)C1CN(CCc2ccccc2)CCS(=O)(=O)N1Cc1ccc(C)cc1 (centres undefined)	·	·	2	-1	·	·
COc1cc(C=Nn2c(-c3ccccc3F)n[nH]c2=S)ccc1OCc1ccccc1	·	·	12	19	·	·
CCc1ccc2[nH]c(=O)c(CN(CCN(C)C)C(=S)NCc3ccco3)cc2c1	2	3	5	33*	-2	2
O=C(O)C(c1ccccc1)N1C(=O)/C(=C\c2ccc(O)c(O)c2)SC1=S (centres undefined)	-67	0	-6	39*	-24	45*
Cc1ccc(C2=C(CC(=O)O)C(=O)CC2)cc1	-1	-1	8	0	-1	·
SMILES	GSTO1 inh	Fh CTSL1 inh	TDP2 absorb	PRMT1 FP inh	PAD4 FP inh	PRMT1 confirm
O=c1cc(CSc2ccccc2)[nH]c2ccccc12	-1	2	7	-5	-4	·
CCOC(=O)/C=C/C(=O)OCc1csc(CC(=O)Nc2ccccc2C)n1	11	7	-11	0	-4	·
O=C(CSc1nnc(-c2ccccc2)n1-c1ccccc1)NN=C/C=C\c1ccccc1[N+](=O)[O-]	·	·	-21	-11	·	·
O=C(CCSc1ccccn1)c1ccccc1	-1	19*	-4	52*	-10	24*
Cc1ccc(-c2cn3c(=S)[nH]nc3s2)cc1	0	-1	-7	26*	3	1
Cc1cc(C(=O)NC2CCC(C)CC2)c(C)o1 (centres undefined)	4	4	-2	0	-1	·
COC(=O)c1ccc2nc(-c3ccco3)c(Cc3ccsc3)n2c1	·	·	2	33*	·	37*
O=C(NC1CCC1)c1ccc(C#CC2CC2)c[n+]1[O-]	·	·	-3	-2	·	·
N#C/C(=C\c1ccc([N+](=O)[O-])o1)C(=O)Nc1ccc(F)cc1	6	2	12	31*	-16	11
COc1ccc2c(c1)CCCN2C(=O)C1CCCN(S(=O)(=O)c2ccc(Cl)s2)C1 (centres undefined)	·	·	9	-4	·	·
CCOC(=O)c1ccc(N2C(=O)CC(N3CCC(O)(c4ccc(Cl)cc4)CC3)C2=O)cc1 (centres undefined)	1	-1	-19	50*	5	17
CC(C(=O)NC1C(=O)N2C(C(=O)O)=C(CSc3nnnn3C)CSC12)n1cc(Cl)cn1 (centres undefined)	-1	-1	-14	30*	-4	9
C=CCN1C(=O)[C@@H](CC(=O)NCCCN2CCCC2=O)[C@]2(C(=O)OC)CCCCC=C12	·	·	-4	-4	·	·
CCOC(=O)c1c(N2C(=O)CC(Sc3ccccc3C(=O)O)C2=O)sc2c1CCCC2 (centres undefined)	5	3	-5	53*	6	52*
Cc1ccc(C2=NC3(CCCC3)N=C2SCC(=O)Nc2ccc3c(c2)OCCO3)cc1	-3	0	-2	55*	2	47*
OCCn1c(-c2ccc(F)cc2)csc1=Nc1ccccc1	0	-1	9	42*	0	0
CCN1CCN(C(=S)c2ccc([N+](=O)[O-])cc2)CC1	3	1	11	34*	4	35*
Clc1ccc(-c2ccc(-c3nn4c(-c5ccco5)nnc4s3)o2)cc1	-1	0	8	6	-3	·
O=C(CSc1nc2ccccc2s1)Nc1cc(S(=O)(=O)N2CCOCC2)ccc1O	4	2	8	38*	4	40*
COc1ccc(NC(=O)CSc2nc3ccsc3c(=O)n2Cc2ccccn2)c(OC)c1	-9	-3	4	29*	1	1
COc1ccc2sc(SCCCS(=O)(=O)O)[n+](CCCS(=O)(=O)[O-])c2c1	-4	4	5	58*	-1	59*
O=C(O)CC(C(=O)O)N1C(=O)/C(=C/c2ccc(-c3nc4ccccc4s3)o2)SC1=S (centres undefined)	26	8	13	55*	4	-15
CC(=O)NC1C(=O)N=C(SCC(=O)NC(C)c2ccccc2)NC1=O (centres undefined)	8	0	-1	31*	3	15
CN(CCO)c1cccc2c1S(=O)(=O)N(Cc1cn(Cc3cccc(F)c3)nn1)Cc1ccccc1O2	·	·	1	-4	·	·
